OXTR agonist = agonists of human oxytocin receptor; activation, % at 3 µM; CHO-OTR cells, Fluo-8 calcium fluorescence; normalized: DMSO 0%, oxytocin 100%; P30559; 320,000 compounds, 0.32% hits;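 active means activation above the mean of all tested compounds plus 3 SD, cutoff set per screening run, cut at about 20% in these data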;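 further: peak over basal fluorescence ratio from a 100 s FLIPR kinetic read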
V1R ag counter = activates human V1a receptor in oxytocin agonist counter-screen | P37288 | CHO-V1R cells, Fluo-8 calcium fluorescence, agonist mode; 0% DMSO, 100% 3 nM vasopressin | activation, % at 3 µM | 320,000 compounds, 0.25% hits | AID 2797;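 active means activation above the mean activation of all tested compounds plus 3 SD, per screening run, cut at about 20% in these data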;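 further: signal is peak over basal fluorescence ratio across a 100 second FLIPR read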
Target sequence (P37288 whole entry, looked up): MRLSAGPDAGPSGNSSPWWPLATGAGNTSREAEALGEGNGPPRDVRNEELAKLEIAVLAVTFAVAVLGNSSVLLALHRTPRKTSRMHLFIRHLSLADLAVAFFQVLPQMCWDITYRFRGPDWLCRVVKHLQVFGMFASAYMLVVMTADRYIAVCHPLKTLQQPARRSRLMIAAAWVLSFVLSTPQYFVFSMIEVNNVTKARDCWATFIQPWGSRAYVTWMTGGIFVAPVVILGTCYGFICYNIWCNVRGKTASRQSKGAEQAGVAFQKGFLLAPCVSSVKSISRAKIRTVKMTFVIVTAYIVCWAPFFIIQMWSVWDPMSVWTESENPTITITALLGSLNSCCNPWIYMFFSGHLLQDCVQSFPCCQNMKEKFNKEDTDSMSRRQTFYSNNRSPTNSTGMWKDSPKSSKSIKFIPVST
OXTR potentiator = potentiators of human oxytocin receptor; 320,000 compounds, 0.061% hits; P30559; CHO-OTR cells, Fluo-8 calcium fluorescence, potentiator mode; 0% = oxytocin EC15, 100% = EC100; activation, % at 3 µM; AID 2445;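 active means activation above that plate's cutoff, the mean activation of tested compounds plus 3 SD, cut at about 6.6% in these data, passing the limit was not always enough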
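test system = CHO-OTR cells, human receptor | compound = single-point 3.0 µM | schedule = 6 min compound pre-incubation at room temperature, 100 s kinetic read | signal = Fluo-8 no-wash calcium dye fluorescence, excitation 470-495 nm, emission 515-575 nm | repeats = single well per compound, singlicate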
TAAR1 agonist = agonists of human TAAR1; Q96RJ0; 360,000 compounds, 0.99% hits; CHO RD-HGA16 TAAR1, Fluo-8 calcium fluorescence; vehicle wells 0%, saturating PEA agonist 100%; activation, % at 3 µM;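 active means activation above the mean activation of all test compounds in the run plus 3 SD, cut at about 38% in these data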
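Assay system – CHO-derived RD-HGA16 cells with stable Gα16 and human TAAR1 · Compound dosing – one-point dosing at 3 µM (nominal) · Incubation – 17-24 h seeding, 75 min 37 °C dye, 30 min RT · Measured by – kinetic Fluo-8 calcium fluorescence · Control set – DMSO vehicle as 0%, PEA at EC100 as 100% · Repeats – single well for each compound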
TAAR1 antagonist = human TAAR1 antagonism; Q96RJ0; inhibition, % at 3 µM; 360,000 compounds, 1.5% hits; CHO RD-HGA16 TAAR1, Fluo-8 calcium fluorescence, antagonist;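 active means inhibition above a per-plate cutoff, the mean inhibition of test compounds on that plate plus 3 SD, cut at about 49% in these data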
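Test system – hTAAR1-expressing CHO RD-HGA16 cells, Gα16-coupled · Also added – β-PEA at EC80 concentration, post-compound challenge · Compound – 3 µM, single point · Incubation – dye loading 75 min at 37 °C, then 30 min room temperature · Measured by – Fluo-8 intracellular calcium dye fluorescence, real-time kinetic reads · Benchmarks – vehicle and agonist controls · Replicates – singlicate, one well per test compound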
nonsel antag count = nonselective antagonist in TAAR1 antagonist counter-screen; shares compounds with TAAR1 antagonist; counterscreen cell line, calcium fluorescence, antagonist mode; inhibition, % at 3 µM; 2,400 compounds, 77% hits; AID 651780; in the data active means inhibition above about 22%;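 further: CHO-Ga16 host cells stimulated with ATP at an EC80 level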
TAAR1 ant conf = confirmation of human TAAR1 antagonists; shares compounds with TAAR1 antagonist; TAAR1-expressing cells, fluorescence antagonist read-out; inhibition, % at 3 µM; 2,400 compounds, 40% hits; AID 651785; in the data active means inhibition above about 49%;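 further: CHO-Ga16 host cells challenged with agonist PEA near its EC80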
Ga16 ag counter = nonselective Ga16 agonist in TAAR1 antagonist counter-screen; shares compounds with TAAR1 antagonist; activation, % at 3 µM; Ga16-expressing cells, calcium fluorescence, agonist counterscreen; 2,400 compounds, 18% hits; in the data active means activation above about 12%
TAAR1 ag counter = counter-screen for human TAAR1 antagonists: TAAR1 agonists; 2,400 compounds, 2% hits; activation, % at 3 µM; shares compounds with TAAR1 antagonist; hTAAR1 cell line, fluorescence activation, agonist mode; in the data active means activation above about 37%;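 further: CHO cells stably expressing TAAR1 with calcium dye readout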
Numbers stand for hits. Compounds with a hit are over-represented: about 2.3% of the library has one in this group of screens.

CCOC(=O)[C@]12CCC=C1N(Cc1ccc3c(c1)OCO3)C(=O)[C@H](CC(=O)N1CCCC1)C2 was read as TAAR1 agonist inactive and TAAR1 antagonist inactive.
For CC1(C)c2[nH]c3ccccc3c2C[C@@H]2C(=O)N(Cc3ccc(F)cc3)C(=O)N21 the results were OXTR agonist inactive, V1R ag counter inactive, OXTR potentiator inactive, TAAR1 agonist inactive, TAAR1 antagonist 67, nonsel antag count 34, TAAR1 ant conf 50, Ga16 ag counter inactive and TAAR1 ag counter inactive.
Screening O=[N+]([O-])c1ccc(/C=N/Nc2ccc3ccccc3c2)o1 returned OXTR agonist inactive, V1R ag counter inactive, OXTR potentiator inactive, TAAR1 agonist inactive, TAAR1 antagonist 76, nonsel antag count 52, TAAR1 ant conf 65, Ga16 ag counter 19 and TAAR1 ag counter inactive.
Screening O=C(COC(=O)Cc1c(Cl)cccc1Cl)Nc1ccccc1-c1ccccc1 returned OXTR agonist inactive, V1R ag counter inactive, OXTR potentiator inactive, TAAR1 agonist inactive, TAAR1 antagonist 62, nonsel antag count 22, TAAR1 ant conf 52, Ga16 ag counter inactive and TAAR1 ag counter inactive.
`O=c1[nH]c2ccc(NC(=S)Nc3ccccc3)cc2[nH]1` gave OXTR agonist inactive, V1R ag counter inactive, OXTR potentiator inactive, TAAR1 agonist inactive and TAAR1 antagonist inactive.
Screening COc1cccc(C2NC(=S)N(Cc3ccccc3)C(C)=C2C(C)=O)c1 (configuration not stated) returned TAAR1 agonist inactive and TAAR1 antagonist inactive.
For CN(C)c1ccc(CNC(=O)CCS(=O)(=O)c2ccc3c(c2)n(C)c(=O)c(=O)n3C)cc1 the results were OXTR agonist inactive, V1R ag counter inactive and OXTR potentiator inactive.
C/C(CC(=O)Nc1cccc(Cl)c1Cl)=N\NC(=O)c1ccccc1C was read as OXTR agonist inactive, V1R ag counter inactive, OXTR potentiator inactive, TAAR1 agonist inactive and TAAR1 antagonist inactive.
Screening CC(C)NC(=O)c1ccc2sc([C@H]3C[C@H](O)[C@@H](CO)O3)nc2c1 returned TAAR1 agonist inactive and TAAR1 antagonist inactive.
Screening C#CCN(C[C@H]1[C@H](OC(=O)NCc2ccc(OC)c(OC)c2)[C@H](OC(=O)NCc2ccc(OC)c(OC)c2)C[C@@H](C(=O)OC)[C@H]1C(=O)OC)S(=O)(=O)c1ccc(C)cc1 returned TAAR1 agonist inactive, TAAR1 antagonist 58, nonsel antag count 27, TAAR1 ant conf inactive, Ga16 ag counter inactive and TAAR1 ag counter inactive.
`O=C(CN1c2ccccc2Sc2ccccc21)NNC(=O)Nc1cccc(Cl)c1` gave OXTR agonist inactive, V1R ag counter inactive, OXTR potentiator inactive, TAAR1 agonist inactive, TAAR1 antagonist 58.4, nonsel antag count inactive, TAAR1 ant conf inactive, Ga16 ag counter inactive and TAAR1 ag counter inactive.
For NC(=O)c1nsc(C(=O)N(Cc2ccco2)C(C(=O)NCc2ccc(F)cc2)c2ccc(O)cc2)c1N (configuration not stated) the results were OXTR agonist inactive, V1R ag counter inactive, OXTR potentiator inactive, TAAR1 agonist inactive, TAAR1 antagonist 77.6, nonsel antag count 36.6, TAAR1 ant conf 55.9, Ga16 ag counter inactive and TAAR1 ag counter inactive.
Screening Cc1ccc(-c2nc(-c3ccncc3)no2)cc1 returned TAAR1 agonist inactive and TAAR1 antagonist inactive.
Cc1cccc(CN2CCN(C3CN(Cc4cn(Cc5ccccc5)nn4)S(=O)(=O)C3)CC2)c1 (configuration not stated) was read as TAAR1 agonist inactive and TAAR1 antagonist inactive.
Screening Cc1ccc(C2=NOC(C)(c3nnc(-c4cccc(Cl)c4)o3)C2)cc1 (configuration not stated) returned OXTR agonist inactive, V1R ag counter inactive, OXTR potentiator inactive, TAAR1 agonist inactive and TAAR1 antagonist inactive.
O=C(C(=O)N1CCN(C(=O)C2CCCC2)CC1)c1cccc(C(F)(F)F)c1 was read as TAAR1 agonist inactive and TAAR1 antagonist inactive.
For CC(C)(C)c1ccc(-c2nc(-c3ccncc3)no2)cc1 the results were OXTR agonist inactive, V1R ag counter inactive, OXTR potentiator inactive, TAAR1 agonist inactive, TAAR1 antagonist 106, nonsel antag count inactive, TAAR1 ant conf inactive, Ga16 ag counter 13 and TAAR1 ag counter inactive.
`COc1cc(/C=C(/C#N)C(=O)c2c(C)[nH]c3ccccc23)ccc1OCC#N` gave OXTR agonist inactive, V1R ag counter inactive, OXTR potentiator inactive, TAAR1 agonist inactive, TAAR1 antagonist 55.3, nonsel antag count 23.8, TAAR1 ant conf 50.1, Ga16 ag counter 19.2 and TAAR1 ag counter 39.7.
COc1ccc(CNC(=O)C(c2cccc(C)c2)N(C(=O)c2csnn2)C2CC2)cc1 (configuration not stated) was read as OXTR agonist inactive, V1R ag counter inactive, OXTR potentiator inactive, TAAR1 agonist inactive, TAAR1 antagonist 52, nonsel antag count 30, TAAR1 ant conf inactive, Ga16 ag counter inactive and TAAR1 ag counter inactive.
COc1ccc(C#Cc2ccc(C3=CC(=O)CC(C)(C)C3=O)cc2)cc1 was read as TAAR1 agonist inactive, TAAR1 antagonist 81, nonsel antag count 28, TAAR1 ant conf inactive, Ga16 ag counter inactive and TAAR1 ag counter inactive.
Cc1cccc(COC[C@H](CC(C)C)N2CCN(C(=O)c3ccc(C(C)(C)C)cc3)CCC2=O)c1 was read as TAAR1 agonist inactive, TAAR1 antagonist 63, nonsel antag count 30, TAAR1 ant conf 52, Ga16 ag counter inactive and TAAR1 ag counter inactive.
`N#Cc1c(N)[nH]c(C(=O)c2ccccc2)c1-c1ccc(Br)cc1` gave TAAR1 agonist inactive and TAAR1 antagonist inactive.
For COCCn1c(=O)[nH]c2cc(C(=O)Nc3ccc(OC)c(Cl)c3)ccc2c1=O the results were OXTR agonist inactive, V1R ag counter inactive and OXTR potentiator inactive.
Screening CCCCCCCCCCCCN1CCSCCS1(=O)=O returned TAAR1 agonist inactive and TAAR1 antagonist inactive.
